# Shown are actives, neighbours in structure and some others; about 2.5% of the full set was active somewhere.
# CTSL1 counter – cathepsin L1 inhibition, PFM18AAP counter-screen | inhibition, % at 5.96 µM | recombinant F. hepatica cathepsin L1, Z-Leu-Arg-MCA fluorescence | 0.49% of 300,000 active;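 active means inhibition above the mean of all tested compounds plus 3 SD, set per screening campaign, cut at about 17% in these data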;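 further: 0% = plate median of test compound wells and 100% = 1 µM Z-Phe-Ala-diazomethylketone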
# PAD4 FP inh – PAD4 (human) enzyme inhibition; 0.41% of 330,000 active; inhibition, % at 6.36 µM; Q9UM07; recombinant PAD4, RCA probe fluorescence polarization;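 active means percent inhibition above a cutoff equal to the mean of all tested compounds plus 3 SD, cut at about 15% in these data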;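 further: 0% = PAD4 with RCA probe and DMSO and 100% = probe without PAD4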
# PRMT1 FP inh – PRMT1 (human) inhibition, primary screen. recombinant PRMT1, activity-based probe fluorescence polarization. inhibition, % at 2.79 µM. AID 652257. 1.3% of 370,000 active;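 active means inhibition above about 21% made by adding two undisclosed values, limit read from the data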
# Target sequence (Q99873 whole entry, looked up): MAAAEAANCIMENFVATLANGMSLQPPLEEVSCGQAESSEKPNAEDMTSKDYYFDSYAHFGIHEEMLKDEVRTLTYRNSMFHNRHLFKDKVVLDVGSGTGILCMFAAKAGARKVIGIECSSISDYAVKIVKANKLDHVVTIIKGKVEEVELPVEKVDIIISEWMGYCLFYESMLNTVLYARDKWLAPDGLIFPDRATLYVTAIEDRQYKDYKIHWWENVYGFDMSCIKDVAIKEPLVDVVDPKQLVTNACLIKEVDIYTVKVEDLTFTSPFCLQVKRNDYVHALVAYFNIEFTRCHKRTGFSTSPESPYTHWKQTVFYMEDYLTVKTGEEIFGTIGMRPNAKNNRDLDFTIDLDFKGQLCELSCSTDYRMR
# GSTO1 inh – GSTO1 inhibition, counter-screen for RBBP9 inhibitors; P78417; recombinant GSTO1, activity-based probe fluorescence polarization; inhibition, % at 5.96 µM; 1.1% of 300,000 active;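 active means inhibition above the campaign mean inhibition plus 3 SD, cut at about 35% in these data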;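 further: 0% = GSTO1-1 with DMSO and 100% = wells lacking GSTO1-1 enzyme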
# TDP2 absorb – TDP2 (human) inhibition, absorbance primary screen; O95551; recombinant TDP2, T5PNP hydrolysis, p-nitrophenol absorbance 415 nm; inhibition, % at 12.8 µM; 0.34% of 370,000 active;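 active means inhibition above the mean of all tested compounds plus 3 SD, set per campaign, cut at about 25% in these data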;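 further: 0% = DMSO with enzyme and 100% = buffer with substrate but no TDP2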
# Target sequence (O95551 whole entry, looked up): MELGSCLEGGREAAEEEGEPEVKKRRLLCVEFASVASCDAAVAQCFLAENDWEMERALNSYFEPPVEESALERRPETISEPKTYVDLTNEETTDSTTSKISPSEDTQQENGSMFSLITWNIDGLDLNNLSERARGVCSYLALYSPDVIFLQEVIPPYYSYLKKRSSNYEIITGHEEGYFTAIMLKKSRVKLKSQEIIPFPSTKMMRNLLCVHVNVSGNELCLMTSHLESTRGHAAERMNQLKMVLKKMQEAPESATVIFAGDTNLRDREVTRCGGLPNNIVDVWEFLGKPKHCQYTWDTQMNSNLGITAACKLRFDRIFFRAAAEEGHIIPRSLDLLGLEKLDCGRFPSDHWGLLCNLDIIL
#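 System: recombinant human TDP2 / Amount: 120 nM TDP2 per well / Also added: 5 mM T5PNP chromogenic substrate / Doses: 12.8 µM single point, 1% DMSO / Incubation: 2 h at 37 °C / Detection: p-Nitrophenol epi absorbance / Evaluation: % inhibition relative to enzyme-containing and enzyme-free wells / Repeats: singlicate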
# GSTO1 confirm – confirmation of human GSTO1 inhibitors; shares compounds with GSTO1 inh; recombinant GSTO1, probe fluorescence polarization; inhibition, % at 5.96 µM; 54% of 2,400 active;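 active means inhibition above the primary screen's cutoff, its mean inhibition plus 3 SD, cut at about 35% in these data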;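 further: loss of polarization as inhibitors block binding of rhodamine sulfonate ester activity probe; 0% = GSTO1 with DMSO and 100% = wells lacking GSTO1 enzyme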
# PAD4 FP conf – confirmation of human PAD4 inhibitors; shares compounds with PAD4 FP inh; recombinant PAD4, RCA probe fluorescence polarization; inhibition, % at 6.36 µM; 28% of 1,200 active;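 active means mean inhibition across replicates above the hit cutoff set by the earlier primary screen, cut at about 15% in these data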;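 further: inhibitors block active-site labeling by the probe so polarization falls; 0% = PAD4 with probe and DMSO and 100% = probe without PAD4 enzyme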
# PRMT1 inh conf – confirmation of human PRMT1 inhibitors; shares compounds with PRMT1 FP inh; recombinant His-PRMT1, activity-based probe fluorescence polarization; inhibition, % at 2.79 µM; 42% of 3,300 active; AID 687036;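 active means mean inhibition across replicates above the hit cutoff derived for the earlier primary screen, cut at about 22% in these data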
# TDP2 inh conf – confirmation of human TDP2 inhibitors; shares compounds with TDP2 absorb; recombinant human TDP2, absorbance read-out; inhibition, % at 12.8 µM; 22% of 1,100 active; AID 743263; in the data active means inhibition above about 25%;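 further: 0% = vehicle with enzyme and 100% = no enzyme buffer only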
# Active calls of the source: *; / = not tested or not shown.
SMILES,CTSL1 counter,PAD4 FP inh,PRMT1 FP inh,GSTO1 inh,TDP2 absorb,GSTO1 confirm,TDP2 inh conf,others
Cc1c2cc(O)c(=O)cc-2oc2cc(O)c(O)cc12,-14.8,64.8*,67.5*,95.9*,45.8*,106.9*,/,PRMT1 inh conf=136.8*
Cc1cc2cc(C(c3nnnn3Cc3ccco3)N3CCc4ccccc43)c(=O)[nH]c2cc1C (stereo unspecified),-1.5,-5.0,18.6,3.8,0.5,/,/,
COC(=O)[C@]12C[C@H](CC(=O)N3CCCC3)C(=O)N(CCc3ccc(OC)c(OC)c3)C1=C[C@H](COCc1ccccc1)O[C@@H]2C,/,/,0.8,/,-4.8,/,/,
COc1cc(/C=C2\S/C(=N/S(=O)(=O)c3ccccc3)NC2=O)c([N+](=O)[O-])cc1OC,5.7,-15.2,29.8*,38.1*,7.6,31.3,/,PRMT1 inh conf=1.8
O=C(O)CSc1cc(NS(=O)(=O)c2ccc(Br)cc2)c2ccccc2c1O,-4.5,31.0*,56.8*,90.3*,70.4*,81.5*,55.5*,PAD4 FP conf=-1.7
CCOC(=O)NC1(NCc2ccccc2)Oc2ccccc2O1,-0.2,-2.9,26.4*,60.7*,0.9,5.4,/,PRMT1 inh conf=4.8
COc1cc(NC(C)CCCN)c2ncccc2c1 (stereo unspecified),6.7,35.5*,4.7,47.5*,64.2*,8.4,18.0,PAD4 FP conf=-4.3
CC(=O)N1CCn2c3c(c(=O)c4cc(C)ccc42)CCC31 (stereo unspecified),24.0*,46.1*,5.4,73.2*,34.5*,56.7*,49.5*,PAD4 FP conf=-2.9
CCCCN(C)S(=O)(=O)c1ccc2[nH]c(=O)oc2c1,/,/,-2.3,/,-0.6,/,/,
O=C(Nc1ccc(Br)cc1)OCCN1CCCC12CCC(c1ccccc1)CC2 (stereo unspecified),/,/,-2.9,/,0.2,/,/,
O=C(NCCCO)NC12CC3CC(CC(C3)C1)C2,-3.7,-3.2,-4.5,10.9,1.1,/,/,
O=C(CSc1nnc(-c2cccs2)o1)N1CCCCC1,1.2,0.7,-2.9,5.4,-8.6,/,/,
CC(NC(=O)Cc1ccccc1)c1ccccc1 (stereo unspecified),-3.0,-6.8,-1.4,7.6,-9.2,/,/,
Cc1ccccc1NC1=C/C(=N\S(=O)(=O)c2ccc(C(=O)O)cc2)c2ccccc2C1=O,103.8*,71.0*,6.1,90.0*,80.9*,92.6*,75.0*,PAD4 FP conf=58.2*
CC(=O)Nc1nonc1NC(C)=O,-0.6,-1.1,-2.8,-2.8,7.1,/,/,
COc1ccc(CNc2nc3ccccc3n2C)c(OC)c1,1.8,-3.2,2.5,-4.5,9.0,/,/,
O=C(Cc1ccccc1)NC1(O)C(=O)c2ccccc2C1=O,34.1*,9.4,-2.1,72.4*,63.6*,75.4*,61.6*,
COC(=O)[C@]12C[C@H](CC(=O)N3CCCC3)C(=O)N(CCC3=CCCCC3)C1=C[C@H](C(C)C)O[C@@H]2C1CC1,/,/,-1.2,/,-1.4,/,/,
O=S(=O)(Nc1cc2nc3ccccc3nc2n1Cc1ccccc1)c1ccc(Cl)cc1,-2.5,72.3*,2.2,73.2*,107.2*,91.7*,93.3*,
CCC(=O)N(CC)C1=C(O)c2ccccc2C(=O)C1=O,2.5,2.8,53.4*,37.8*,28.8*,32.3,19.0,
CC1=NN(Cc2ccccc2)C(=O)C1,6.5,70.9*,3.0,57.1*,57.8*,5.8,5.9,PAD4 FP conf=-5.1
COc1ccc(N=Nc2nc3cc(Br)c(Br)cc3n2C)c(OC)c1,7.4,9.3,69.1*,40.2*,7.3,33.2,/,PRMT1 inh conf=49.1*
O=C(/C=C/c1ccco1)NC(=S)Nc1cccc([N+](=O)[O-])c1,6.2,1.3,20.5,18.6,12.4,/,/,
C=CCn1c(NS(=O)(=O)c2ccccc2)c(S(=O)(=O)c2ccc(C)cc2)c2nc3ccccc3nc21,0.6,75.6*,-0.1,101.3*,37.0*,87.6*,39.5*,PAD4 FP conf=14.2
O=C(NCc1cccc(Cl)c1)O[C@H]1CC[C@@]23CCCN2C(=O)CCC[C@H]3C1,/,/,-2.1,/,-4.3,/,/,
SMILES,CTSL1 counter,PAD4 FP inh,PRMT1 FP inh,GSTO1 inh,TDP2 absorb,GSTO1 confirm,TDP2 inh conf,others
COc1ccc(C2C(C(=O)N3CCOCC3)CC(=O)N2c2ccc(OC)cc2)cc1 (stereo unspecified),/,/,-2.1,/,3.9,/,/,
CCOC(=O)[C@@]12CN(C(=O)OC(C)(C)C)CC=C1N(Cc1ccc(OC)cc1)C(=O)[C@H]2CC(=O)NCC12CC3CC(CC(C3)C1)C2,/,/,2.0,/,-1.2,/,/,
CN1CCc2cccc3c2[C@H]1Cc1ccc(O)c(O)c1-3,-6.0,5.9,85.8*,88.6*,-13.0,5.7,/,PRMT1 inh conf=38.2*
COC(=O)C[C@H]1CC[C@H]2[C@H](COc3ccc(NS(=O)(=O)c4cccc(OC)c4)cc3C(=O)N2C)O1,/,/,-3.0,/,3.7,/,/,
CC1OC(Nc2cccc3ccccc23)C(O)C(O)C1O (stereo unspecified),9.1,-17.1,29.3*,49.0*,33.8*,7.7,14.4,
COc1ccc(S[C@]2(C(=O)N3CCN(c4ncccn4)CC3)CC(=O)N(c3ccc(C#N)cc3)[C@@H]2c2ccc(OC)cc2)cc1,/,/,4.1,/,-11.4,/,/,
CC(=O)c1ccc(C(=O)Nc2nnc(-c3ccc(Cl)cc3)o2)cc1,-0.7,-1.0,-4.5,-3.1,-2.4,/,/,
COC(=O)[C@]12C[C@H](CC(=O)NCCc3ccccc3OC)C(=O)N(CCC3=CCCCC3)C1=C[C@H](C1CCCC1)O[C@@H]2C,/,/,-2.4,/,7.0,/,/,
CCC(NC(=O)Nc1ccc(O)cc1)(C(F)(F)F)C(F)(F)F,-0.6,46.2*,17.0,57.3*,26.8*,3.9,5.2,PAD4 FP conf=12.6
COc1ccc(-c2nc(CSCC(=O)NC3CCCc4ccccc43)c(C)o2)cc1 (stereo unspecified),-4.0,-5.2,29.3*,-3.9,-5.2,/,/,PRMT1 inh conf=26.5*
CCOc1cc(/C=C2/C(=O)N(c3ccccc3)N=C2C)ccc1OC(=O)c1ccco1,-3.6,47.0*,5.0,65.2*,77.0*,9.4,29.3*,PAD4 FP conf=-8.4
CN(C1=C(N2CCCCC2)C(=O)c2ccccc2C1=O)c1ccccc1,6.9,16.5*,2.6,50.2*,35.0*,7.9,1.6,
CN(C)c1cc(Cl)c2nonc2c1N,39.3*,39.6*,11.3,60.2*,66.5*,34.7,53.8*,PAD4 FP conf=-8.8
Nn1c(SCC(=O)N2CCOCC2)nnc1-c1cc(-c2ccc(F)cc2)n[nH]1,/,/,-2.3,/,-10.9,/,/,
COc1cccc(CNC(=O)Cn2c(-c3ccccc3)cc(C(C)=O)c2C)c1,/,/,-1.8,/,4.2,/,/,
CC[C@@]1(O)C(=O)OCc2c1cc1n(c2=O)Cc2cc3c(N)cccc3nc2-1,1.6,-2.3,2.2,8.3,15.4,/,/,

# Source: PubChem (The Scripps Research Institute Molecular Screening Center)
